Experimental data from different studies.
Each line is one published result; the experiments were not run side by side.
Observed: cell growth or viability

Structure (SMILES) | cell line | assay | conditions | IC50
Cc1ccc(S(=O)(=O)n2cc(CNc3ccc(C(=O)NO)cc3)c3ccccc32)cc1 | LLC-PK1 |  | 48 h | 9.99 µM
COc1ccc(C=Nn2c(-c3ccccc3)nc3ccc(Cl)cc3c2=O)cc1OC | LLC-PK1 | MTT | 72 h | 462 µM
CC(C)(C)c1cnc(CSc2cnc(NC(=O)C3CCN(C(=O)CCCCCCCN4Cc5cc6c(cc5C4)C(=O)N(C4CCC(=O)NC4=O)C6=O)CC3)s2)o1 (centres unmarked) | SK-UT-1 | MTT |  | 0.106 µM
COc1cccc2c1C(=O)c1c(O)c3c(c(O)c1C2=O)C[C@@](O)(C(=O)CO)C[C@@H]3O[C@H]1C[C@H](N)[C@H](O)[C@H](C)O1 | SU-DHL-4 |  | 96 h | 0.00506 µM
NS(=O)(=O)c1ccc(-n2nc(C(=O)NN=Cc3ccccc3O)cc2-c2ccccc2)cc1 | HT-29 | fluorescence | 48 h | 20 µM
CCOc1ccc(C=Nn2c(-c3ccccc3)nc3ccc(Cl)cc3c2=O)cc1 | LLC-PK1 | MTT | 72 h | 136 µM
CC(=NNC(=O)c1cc(-c2ccccc2)n(-c2ccc(S(N)(=O)=O)cc2)n1)c1ccc(Br)cc1 | HT-29 | fluorescence | 48 h | 37.2 µM
CCOc1ccc(C=Nn2c(-c3ccccc3)nc3ccc(Cl)cc3c2=O)cc1O | LLC-PK1 | MTT | 72 h | 342 µM
CC(=NNC(=O)c1cc(-c2ccccc2)n(-c2ccc(S(N)(=O)=O)cc2)n1)c1ccc(C)cc1 | HT-29 | fluorescence | 48 h | 21.8 µM
COc1cccc(-c2cc(NCc3ccc4c(c3)OCO4)nc(N)n2)c1 | A2780 |  | 72 h | 0.0901 µM
O=C(CCSSc1ccccc1/C=N/NC(=O)c1ccccc1)OC[C@H]1OC(O)[C@H](O)[C@@H](O)[C@@H]1O (some centres unmarked) | A2780 | MTT |  | 23 µM
O=c1c2cc(Cl)ccc2nc(-c2ccccc2)n1N=Cc1ccco1 | LLC-PK1 | MTT | 72 h | 154 µM
NS(=O)(=O)c1ccc(-n2nc(C(=O)NN=Cc3ccc(O)cc3)cc2-c2ccccc2)cc1 | HT-29 | fluorescence | 48 h | 19.7 µM
O=c1c2cc(Cl)ccc2nc(-c2ccccc2)n1N=Cc1ccccc1O | LLC-PK1 | MTT | 72 h | 75.7 µM
NS(=O)(=O)c1ccc(-n2nc(-c3nnc(S)o3)cc2-c2ccccc2)cc1 | HT-29 | fluorescence | 48 h | 39.4 µM
O=C(NO)c1ccc(N2CCN(Cc3cnc4ccccc4c3)CC2)cc1 | LLC-PK1 |  | 48 h | > 69.1 µM
O=c1c2cc(Cl)ccc2nc(-c2ccccc2)n1N=Cc1cccc([N+](=O)[O-])c1 | LLC-PK1 | MTT | 72 h | 149 µM
O=C(NO)c1ccc(NCc2cnc3ccccc3c2)cc1 | LLC-PK1 |  | 48 h | 9.38 µM
CC(=O)OC[C@H]1O[C@@H]([S-])[C@H](OC(C)=O)[C@@H](OC(C)=O)[C@@H]1OC(C)=O.CCP(CC)CC.[Au+] | IMR-90 | MTT | 48 h | 5.27 µM
CC(C)N=c1cc2n(-c3ccc(Cl)cc3)c3ccccc3nc-2cc1Nc1ccc(Cl)cc1 | Caco-2 | MTT | 24 h | 23.3 µg/mL
